Results reported in ChEMBL document CHEMBL5335771, “Thioxanthenone-based derivatives as multitarget therapeutic leads for Alzheimer's disease” (Eur J Med Chem, 2023).

What was measured:
[1] = Cytotoxicity against green monkey Vero 76 cells incubated for 48 to 96 hrs by crystal violet staining assay; format: toxicity, cell-based; details: green monkey (Chlorocebus sabaeus)
[2] = target: T1, Amyloid-beta precursor protein (Homo sapiens, UniProt P05067); assay: Inhibition of amyloid beta 40 peptide (unknown origin) aggregation incubated for 2 hr by ThT fluorescence based spectrofluorimetric analysis
Method in brief: (§1)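 Aβ40 peptide aggregation enhanced with 2% HFIP; thioflavin T fluorescence read-out; run in triplicate.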

[3] = Cytotoxicity against mouse brain Primary embryonic cortical cell assessed as cell death at 30 uM incubated for 2 hrs by propidium iodide dye based spectrofluorometric analysis relative to control; format: toxicity
Method in brief: (§2)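 Primary cortical cultures from E16.5 mouse embryo brains, trypsinized, plated on poly-D-lysine, grown in Neurobasal with glutamine, glucose, 5% horse serum and B27; compounds added at 4 DIV. Propidium iodide 30 μM; baseline F1 read 1 h after PI; ex 530/em 645 nm. Fmax after digitonin permeabilization. % death = 100×(Fn−F1)/(Fmax−F1); mean of three independent experiments.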

[4] = Cytotoxicity against mouse brain Primary embryonic cortical cell assessed as cell death at 30 uM incubated for 5 hrs by propidium iodide dye based spectrofluorometric analysis relative to control; format: toxicity; method in brief: as §2
[5] = Cytotoxicity against mouse brain Primary embryonic cortical cell assessed as cell death at 5 uM incubated for 72 hrs by propidium iodide dye based spectrofluorometric analysis relative to control; format: toxicity; method in brief: as §2
[6] = Cytotoxicity against mouse brain Primary embryonic cortical cell assessed as cell death at 2.5 uM incubated for 24 hrs by propidium iodide dye based spectrofluorometric analysis relative to control; format: toxicity; method in brief: as §2
[7] = Cytotoxicity against mouse brain Primary embryonic cortical cell assessed as cell death at 2.5 uM incubated for 72 hrs by propidium iodide dye based spectrofluorometric analysis relative to control; format: toxicity; method in brief: as §2
[8] = Cytotoxicity against mouse brain Primary embryonic cortical cell assessed as cell death at 5 uM incubated for 3 hrs by propidium iodide dye based spectrofluorometric analysis relative to control; format: toxicity; method in brief: as §2
[9] = Cytotoxicity against mouse brain Primary embryonic cortical cell assessed as cell death at 5 uM incubated for 24 hrs by propidium iodide dye based spectrofluorometric analysis relative to control; format: toxicity; method in brief: as §2
[10] = Cytotoxicity against mouse brain Primary embryonic cortical cell assessed as cell death at 10 uM incubated for 72 hrs by propidium iodide dye based spectrofluorometric analysis relative to control; format: toxicity; method in brief: as §2
[11] = Cytotoxicity against mouse brain Primary embryonic cortical cell assessed as cell death at 10 uM incubated for 3 hrs by propidium iodide dye based spectrofluorometric analysis relative to control; format: toxicity; method in brief: as §2
[12] = Cytotoxicity against mouse brain Primary embryonic cortical cell assessed as cell death at 2.5 uM incubated for 3 hrs by propidium iodide dye based spectrofluorometric analysis relative to control; format: toxicity; method in brief: as §2
[13] = Cytotoxicity against mouse brain Primary embryonic cortical cell assessed as cell death at 30 uM incubated for 48 hrs by propidium iodide dye based spectrofluorometric analysis relative to control; format: toxicity; method in brief: as §2
[14] = Cytotoxicity against mouse brain Primary embryonic cortical cell assessed as cell death at 30 uM incubated for 72 hrs by propidium iodide dye based spectrofluorometric analysis relative to control; format: toxicity; method in brief: as §2
[15] = Cytotoxicity against mouse brain Primary embryonic cortical cell assessed as cell death at 2.5 uM incubated for 48 hrs by propidium iodide dye based spectrofluorometric analysis relative to control; format: toxicity; method in brief: as §2
[16] = Cytotoxicity against mouse brain Primary embryonic cortical cell assessed as cell death at 5 uM incubated for 2 hrs by propidium iodide dye based spectrofluorometric analysis relative to control; format: toxicity; method in brief: as §2
[17] = Cytotoxicity against mouse brain Primary embryonic cortical cell assessed as cell death at 10 uM incubated for 2 hrs by propidium iodide dye based spectrofluorometric analysis relative to control; format: toxicity; method in brief: as §2
[18] = Cytotoxicity against mouse brain Primary embryonic cortical cell assessed as cell death at 30 uM incubated for 4 hrs by propidium iodide dye based spectrofluorometric analysis relative to control; format: toxicity; method in brief: as §2
[19] = Cytotoxicity against mouse brain Primary embryonic cortical cell assessed as cell death at 5 uM incubated for 5 hrs by propidium iodide dye based spectrofluorometric analysis relative to control; format: toxicity; method in brief: as §2
[20] = Cytotoxicity against mouse brain Primary embryonic cortical cell assessed as cell death at 30 uM incubated for 6 hrs by propidium iodide dye based spectrofluorometric analysis relative to control; format: toxicity; method in brief: as §2
[21] = Cytotoxicity against mouse brain Primary embryonic cortical cell assessed as cell death at 5 uM incubated for 6 hrs by propidium iodide dye based spectrofluorometric analysis relative to control; format: toxicity; method in brief: as §2
[22] = Cytotoxicity against mouse brain Primary embryonic cortical cell assessed as cell death at 10 uM incubated for 4 hrs by propidium iodide dye based spectrofluorometric analysis relative to control; format: toxicity; method in brief: as §2
[23] = Cytotoxicity against mouse brain Primary embryonic cortical cell assessed as cell death at 10 uM incubated for 24 hrs by propidium iodide dye based spectrofluorometric analysis relative to control; format: toxicity; method in brief: as §2
[24] = Cytotoxicity against mouse brain Primary embryonic cortical cell assessed as cell death at 5 uM incubated for 1 hr by propidium iodide dye based spectrofluorometric analysis relative to control; format: toxicity; method in brief: as §2
[25] = Cytotoxicity against mouse brain Primary embryonic cortical cell assessed as cell death at 2.5 uM incubated for 5 hrs by propidium iodide dye based spectrofluorometric analysis relative to control; format: toxicity; method in brief: as §2
[26] = Cytotoxicity against mouse brain Primary embryonic cortical cell assessed as cell death at 2.5 uM incubated for 6 hrs by propidium iodide dye based spectrofluorometric analysis relative to control; format: toxicity; method in brief: as §2
[27] = Cytotoxicity against mouse brain Primary embryonic cortical cell assessed as cell death at 2.5 uM incubated for 1 hr by propidium iodide dye based spectrofluorometric analysis relative to control; format: toxicity; method in brief: as §2
[28] = target: T2, Microtubule-associated protein tau (Homo sapiens, UniProt P10636); assay: Inhibition of tau (unknown origin) aggregation expressed in Escherichia coli BL21 (DE3) at 10 uM relative to control
Method in brief: (§3)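 E. coli BL21(DE3) carrying pTARA (T7 RNA polymerase under PBAD) and pRKT42 (four-repeat tau) grown at 37 °C in M9 with 0.5% glucose, antibiotics and 250 μM ThS to OD600 0.6. […] ThS fluorescence ex 430/em 485 nm, normalized to tau-expressing cells (100%) and non-expressing cells (0%); OD600 checked for growth.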
Target sequence in this assay (P10636 whole entry): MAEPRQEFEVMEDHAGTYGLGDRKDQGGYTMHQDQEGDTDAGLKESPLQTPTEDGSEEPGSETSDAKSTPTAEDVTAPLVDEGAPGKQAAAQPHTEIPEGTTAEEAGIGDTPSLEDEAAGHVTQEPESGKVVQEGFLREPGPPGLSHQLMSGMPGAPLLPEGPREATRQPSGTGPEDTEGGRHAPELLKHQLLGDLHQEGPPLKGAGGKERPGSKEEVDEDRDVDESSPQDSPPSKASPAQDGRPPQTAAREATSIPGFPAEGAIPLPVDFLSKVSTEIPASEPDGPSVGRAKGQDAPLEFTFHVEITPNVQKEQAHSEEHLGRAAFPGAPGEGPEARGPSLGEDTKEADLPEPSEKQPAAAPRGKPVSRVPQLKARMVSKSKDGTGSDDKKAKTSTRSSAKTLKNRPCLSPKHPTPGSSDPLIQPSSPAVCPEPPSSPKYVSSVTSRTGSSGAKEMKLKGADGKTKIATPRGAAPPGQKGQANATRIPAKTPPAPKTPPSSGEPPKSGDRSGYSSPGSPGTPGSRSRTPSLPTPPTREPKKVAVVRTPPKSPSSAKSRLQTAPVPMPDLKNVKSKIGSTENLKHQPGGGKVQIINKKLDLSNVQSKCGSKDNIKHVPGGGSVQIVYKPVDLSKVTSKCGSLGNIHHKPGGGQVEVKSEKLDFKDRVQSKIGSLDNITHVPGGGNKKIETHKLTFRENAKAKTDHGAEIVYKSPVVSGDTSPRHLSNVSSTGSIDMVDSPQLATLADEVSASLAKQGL

[29] = Cytotoxicity against mouse brain Primary embryonic cortical cell assessed as cell death at 2.5 uM incubated for 2 hrs by propidium iodide dye based spectrofluorometric analysis relative to control; format: toxicity; method in brief: as §2
[30] = Cytotoxicity against mouse brain Primary embryonic cortical cell assessed as cell death at 30 uM incubated for 3 hrs by propidium iodide dye based spectrofluorometric analysis relative to control; format: toxicity; method in brief: as §2
[31] = Cytotoxicity against mouse brain Primary embryonic cortical cell assessed as cell death at 5 uM incubated for 4 hrs by propidium iodide dye based spectrofluorometric analysis relative to control; format: toxicity; method in brief: as §2
[32] = Cytotoxicity against mouse brain Primary embryonic cortical cell assessed as cell death at 10 uM incubated for 48 hrs by propidium iodide dye based spectrofluorometric analysis relative to control; format: toxicity; method in brief: as §2
[33] = Cytotoxicity against mouse brain Primary embryonic cortical cell assessed as cell death at 30 uM incubated for 1 hr by propidium iodide dye based spectrofluorometric analysis relative to control; format: toxicity; method in brief: as §2
[34] = Cytotoxicity against mouse brain Primary embryonic cortical cell assessed as cell death at 10 uM incubated for 6 hrs by propidium iodide dye based spectrofluorometric analysis relative to control; format: toxicity; method in brief: as §2
[35] = Cytotoxicity against mouse brain Primary embryonic cortical cell assessed as cell death at 10 uM incubated for 1 hr by propidium iodide dye based spectrofluorometric analysis relative to control; format: toxicity; method in brief: as §2
[36] = Cytotoxicity against mouse brain Primary embryonic cortical cell assessed as cell death at 10 uM incubated for 5 hrs by propidium iodide dye based spectrofluorometric analysis relative to control; format: toxicity; method in brief: as §2
[37] = Cytotoxicity against mouse brain Primary embryonic cortical cell assessed as cell death at 5 uM incubated for 48 hrs by propidium iodide dye based spectrofluorometric analysis relative to control; format: toxicity; method in brief: as §2
[38] = Cytotoxicity against mouse brain Primary embryonic cortical cell assessed as cell death at 30 uM incubated for 24 hrs by propidium iodide dye based spectrofluorometric analysis relative to control; format: toxicity; method in brief: as §2
[39] = Cytotoxicity against mouse brain Primary embryonic cortical cell assessed as cell death at 2.5 uM incubated for 4 hrs by propidium iodide dye based spectrofluorometric analysis relative to control; format: toxicity; method in brief: as §2
[40] = target: T2, Microtubule-associated protein tau; assay: Inhibition of tau (unknown origin) aggregation expressed in Escherichia coli BL21 (DE3); method in brief: as §3
Target sequence in this assay (P10636 whole entry): as above

[41] = target: T1, Amyloid-beta precursor protein; assay: Inhibition of amyloid beta 40 peptide (unknown origin) aggregation at 100 uM incubated for 2 hr by ThT fluorescence based spectrofluorimetric analysis relative to control; method in brief: as §1
[42] = Cytotoxicity against rat Primary cerebellar granule neuron assessed as cell viability at 10 uM relative to control; format: toxicity, cell-based, Cerebellar granule neurone; details: primary cerebellar granule neurons, read-out: Activity
[43] = Cytotoxicity against human SH-SY5Y cells incubated for 24 hrs by MTT assay; format: toxicity, cell-based
[44] = target: T2, Microtubule-associated protein tau; assay: Inhibition of PHF6 peptide (unknown origin) aggregation at 10 uM measured after 3 hrs by thioflavin T fluorescence based fluorimetric analysis relative to control
Target sequence in this assay (P10636 whole entry, looked up): as the sequence (P10636 whole entry) above

T1 sequence (P05067 whole entry): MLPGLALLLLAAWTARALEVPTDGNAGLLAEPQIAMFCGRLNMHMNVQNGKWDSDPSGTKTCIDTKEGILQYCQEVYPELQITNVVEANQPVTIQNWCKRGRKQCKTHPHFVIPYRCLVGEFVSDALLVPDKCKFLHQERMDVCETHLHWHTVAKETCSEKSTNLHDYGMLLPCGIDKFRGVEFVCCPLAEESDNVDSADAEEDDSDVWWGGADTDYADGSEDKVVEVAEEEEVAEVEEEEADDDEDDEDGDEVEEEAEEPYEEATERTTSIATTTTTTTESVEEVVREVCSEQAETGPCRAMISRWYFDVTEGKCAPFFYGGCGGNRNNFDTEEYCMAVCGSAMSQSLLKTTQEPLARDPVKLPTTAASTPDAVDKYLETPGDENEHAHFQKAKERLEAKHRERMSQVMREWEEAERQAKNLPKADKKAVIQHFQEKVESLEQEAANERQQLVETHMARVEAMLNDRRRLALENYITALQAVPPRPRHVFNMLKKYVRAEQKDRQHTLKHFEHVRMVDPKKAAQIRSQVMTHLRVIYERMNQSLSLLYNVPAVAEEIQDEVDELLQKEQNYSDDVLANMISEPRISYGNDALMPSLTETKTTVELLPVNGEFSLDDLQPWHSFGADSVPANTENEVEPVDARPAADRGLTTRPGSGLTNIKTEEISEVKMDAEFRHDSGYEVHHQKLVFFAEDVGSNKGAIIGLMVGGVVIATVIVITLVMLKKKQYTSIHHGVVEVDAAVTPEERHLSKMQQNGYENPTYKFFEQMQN

Structure (SMILES)	IC50 [1]	IC50 [2]	Activity [3]	Activity [4]	Activity [5]	Activity [6]	Activity [7]	Activity [8]	Activity [9]	Activity [10]	Activity [11]	Activity [12]	Activity [13]	Activity [14]	Activity [15]	Activity [16]	Activity [17]	Activity [18]	Activity [19]	IC50 [40]	other results
Cc1ccc(NC[C@@H]2CCCN3CCCC[C@H]23)c2c(=O)c3ccccc3sc12	12.4 µM	28 µM																			
O=c1c2ccccc2sc2c([N+](=O)[O-])ccc(NCCC[C@@H]3CCCN4CCCC[C@H]34)c12		13 µM	19.1%	51%	79.4%	85.5%	79.6%	5%	77%	74.8%	6.4%	3.7%	82.9%	80.8%	83.3%	2.9%	1.7%	42%	6.6%		Activity [20]: 54.3%; Activity [21]: 5.7%; Activity [22]: 16.2%; Activity [23]: 86.1%; Activity [24]: 1.6%; Activity [25]: 5.2%; Activity [26]: 5.2%; Activity [27]: 0.3%; inhibition [28]: 22%; Activity [29]: 3.1%; Activity [30]: 29.7%; Activity [31]: 4.3%; Activity [32]: 79.1%; Activity [33]: 11.6%; Activity [34]: 35.9%; Activity [35]: -3.1%; Activity [36]: 31%; Activity [37]: 72.4%; Activity [38]: 82.1%; Activity [39]: 4.7%
CCN(CC)CCCNc1ccc(C)c2oc3ccccc3c(=O)c12																				16 µM	inhibition [41]: 55%
Cc1ccc(NCC[C@@H]2CCCN3CCCC[C@H]23)c2c(=O)c3ccccc3sc12	12.4 µM																			46 µM	viability at 10 µM [42]: 78%; IC50 at 24 h [43]: 7.22 µM; inhibition [44]: > 80%
CCN(CC)CCNc1ccc(C)c2sc3ccccc3c(=O)c12 [LUCANTHONE]	12.4 µM	24 µM																		10.9 µM	
COc1ccc2sc3c(C)ccc(NCCC[C@@H]4CCCN5CCCC[C@H]45)c3c(=O)c2c1		2.5 µM	5.7%	9.3%	37.6%	8.9%	33.6%	1.8%	17.8%	42.1%	4.9%	1.8%	52.4%	54.3%	18.4%	3.4%	5.8%	9.5%	4.4%	5.9 µM	Activity [20]: 10.7%; Activity [21]: 5.7%; Activity [22]: 5.3%; Activity [23]: 19.6%; Activity [24]: 1%; Activity [25]: 1.9%; Activity [26]: 2%; Activity [27]: -0.1%; Activity [29]: 1.6%; Activity [30]: 7.1%; Activity [31]: 3.3%; Activity [32]: 27.4%; Activity [33]: 3.8%; Activity [34]: 4%; Activity [35]: 4.2%; Activity [36]: 6.1%; Activity [37]: 27.8%; Activity [38]: 48.6%; Activity [39]: 2.2%
